Assay results collected from several papers.
Each line is one published result; the experiments were not run side by side.
Cell line: NCI-H522
Effect on: cell growth or viability

COc1ccccc1/C=C/C(=O)c1ccc(OC)c(S(N)(=O)=O)c1 — inhibition (SRB; 10 µM): 110%
c1ccc(-c2n(Cc3ccc4ccccc4c3)cc[n+]2Cc2ccc3ccccc3c2)cc1 — TGI (SRB): 2580 nM
COc1cc(-c2ccc(-c3ccc(C(=N)N)nc3)s2)cc(OC)c1OC — GI50 (SRB): 1800 nM
CCCc1n(Cc2ccc3ccccc3n2)cc[n+]1Cc1ccc2ccccc2n1 — TGI (SRB): 4300 nM
COc1ccc(C(=O)/C=C/c2cccnc2)cc1S(N)(=O)=O — inhibition (SRB; 10 µM): 168%
O=C1NCCc2[nH]c(-c3ccncc3)cc21 — IC50: > 10000 nM
COc1ccc(C(=O)/C=C/c2cccc(Cl)c2Cl)cc1S(N)(=O)=O — inhibition (SRB; 10 µM): 156%
Cc1n(Cc2ccc3ccccc3n2)cc[n+]1Cc1ccc2ccccc2c1 — TGI (SRB): 1460 nM
O=C1Nc2ccccc2C1=NNc1nnc2n1N=C(c1ccccc1)CS2 — inhibition (SRB; 10 µM): 57%
COc1ccc(C(=O)/C=C/c2ccc3ccccc3c2)cc1S(N)(=O)=O — inhibition (SRB; 10 µM): 163%
CCc1n(Cc2ccc3ccccc3n2)cc[n+]1Cc1ccc2ccccc2n1 — TGI (SRB): 1490 nM
COc1ccc(C2=Nn3c(NN=C4C(=O)Nc5ccc(Cl)cc54)nnc3SC2)cc1 — inhibition (SRB; 10 µM): 34%
Cc1cc(C)n(C(=S)[S][Au][PH](CCCCCC[PH]([Au][S]C(=S)n2nc(C)cc2C)(c2ccccc2)c2ccccc2)(c2ccccc2)c2ccccc2)n1 — GI50 (SRB): 1240 nM
COc1cccc(Oc2ccccc2NC(=O)CNC(=O)c2cccc3ccccc23)c1 — GI50 (SRB; 48 h): 178 nM
